From ChEMBL document CHEMBL5247575 (J Med Chem, 2018)
pKd: −log10 of the molar value. Values after ≈ are worked out from the molar mass of the structure shown.

Tests used:
Klebsiella pneumoniae [1] = experiment: Synergistic antibacterial activity against Klebsiella pneumoniae 1084/1957 producing KPC-3 assessed as cefepime MIC at 4 ug/ml by broth microdilution method; type: functional; details: dose 4 µg/ml
Summary of the method: (§1)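 Broth microdilution per CLSI guidelines, using custom frozen panels. […] Each partner drug was also tested alone. MICs were run in triplicate and the modal value is reported.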

Klebsiella pneumoniae [2] = experiment: Synergistic antibacterial activity against Klebsiella pneumoniae 776/1742 producing KPC-2 assessed as cefepime MIC at 4 ug/ml by broth microdilution method; type: functional; details: dose 4 µg/ml
Pseudomonas aeruginosa [3] = experiment: Synergistic antibacterial activity against Pseudomonas aeruginosa CL232 assessed as cefepime MIC at 4 ug/ml by broth microdilution method; type: functional; details: dose 4 µg/ml
Escherichia coli [4] = experiment: Synergistic antibacterial activity against Escherichia coli DH10B assessed as meropenem MIC at 4 ug/ml by broth microdilution method; type: functional; details: dose 4 µg/ml
Acinetobacter baumannii [5] = experiment: Synergistic antibacterial activity against ADC deleted Acinetobacter baumannii transfected with pWH1266 OXA-23 assessed as meropenem MIC at 8 ug/ml by broth microdilution method; type: functional; details: dose 8 µg/ml
Summary of the method: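 Broth microdilution per CLSI guidelines in frozen panels. Test compound held at fixed 8 mg/L while the partner β-lactam concentration was increased. Run in triplicate; modal MIC reported.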

Klebsiella pneumoniae [6] = experiment: Synergistic antibacterial activity against Klebsiella pneumoniae 761/1723 producing KPC-3 assessed as meropenem MIC at 4 ug/ml by broth microdilution method; type: functional; details: dose 4 µg/ml
Acinetobacter baumannii [7] = experiment: Synergistic antibacterial activity against Acinetobacter baumannii PR319 producing OXA-23/24/40 assessed as cefepime MIC at 4 ug/ml by broth microdilution method; type: functional; details: dose 4 µg/ml
Acinetobacter baumannii [8] = experiment: Synergistic antibacterial activity against Acinetobacter baumannii PR440 producing OXA-23/24/40 assessed as meropenem MIC at 8 ug/ml by broth microdilution method; type: functional; details: dose 8 µg/ml
Klebsiella pneumoniae [9] = experiment: Synergistic antibacterial activity against Klebsiella pneumoniae 1398/2291 producing KPC-3 assessed as cefepime MIC at 8 ug/ml by broth microdilution method; type: functional; details: dose 8 µg/ml; summary of the method: as §1
Klebsiella pneumoniae [10] = experiment: Synergistic antibacterial activity against Klebsiella pneumoniae CAV 1543 producing OXA-48 assessed as meropenem MIC at 8 ug/ml by broth microdilution method; type: functional; details: dose 8 µg/ml
Klebsiella pneumoniae [11] = experiment: Synergistic antibacterial activity against Klebsiella pneumoniae 972/1910 producing KPC-3 assessed as cefepime MIC at 8 ug/ml by broth microdilution method; type: functional; details: dose 8 µg/ml
Pseudomonas aeruginosa [12] = experiment: Synergistic antibacterial activity against Pseudomonas aeruginosa 839 assessed as cefepime MIC at 4 ug/ml by broth microdilution method; type: functional; details: dose 4 µg/ml
[13] = Binding affinity to bacteria ADC-7 assessed as dissociation constant
Acinetobacter baumannii [14] = experiment: Synergistic antibacterial activity against Acinetobacter baumannii PR319 producing OXA-23/24/40 assessed as meropenem MIC at 8 ug/ml by broth microdilution method; type: functional; details: dose 8 µg/ml
Acinetobacter baumannii [15] = experiment: Synergistic antibacterial activity against Acinetobacter baumannii PR363 producing OXA-23 assessed as meropenem MIC at 4 ug/ml by broth microdilution method; type: functional; details: dose 4 µg/ml
Klebsiella pneumoniae [16] = experiment: Synergistic antibacterial activity against Klebsiella pneumoniae CAV 1543 producing OXA-48 assessed as cefepime MIC at 8 ug/ml by broth microdilution method; type: functional; details: dose 8 µg/ml
Pseudomonas aeruginosa [17] = experiment: Synergistic antibacterial activity against Pseudomonas aeruginosa 776 assessed as meropenem MIC at 4 ug/ml by broth microdilution method; type: functional; details: dose 4 µg/ml
Klebsiella pneumoniae [18] = experiment: Synergistic antibacterial activity against Klebsiella pneumoniae 1354/2241 producing KPC-3 assessed as cefepime MIC at 8 ug/ml by broth microdilution method; type: functional; details: dose 8 µg/ml; summary of the method: as §1
Klebsiella pneumoniae [19] = experiment: Synergistic antibacterial activity against Klebsiella pneumoniae 440/1360 producing KPC-2 assessed as meropenem MIC at 4 ug/ml by broth microdilution method; type: functional; details: dose 4 µg/ml; summary of the method: as §1
Klebsiella pneumoniae [20] = experiment: Synergistic antibacterial activity against Klebsiella pneumoniae 1108/1989 producing KPC-3 assessed as cefepime MIC at 8 ug/ml by broth microdilution method; type: functional; details: dose 8 µg/ml; summary of the method: as §1
Escherichia coli [21] = experiment: Synergistic antibacterial activity against Escherichia coli DH10B transfected with pBR322-catI-KPC-2 assessed as meropenem MIC at 8 ug/ml by broth microdilution method; type: functional; details: dose 8 µg/ml; summary of the method: as §1
Klebsiella pneumoniae [22] = experiment: Synergistic antibacterial activity against Klebsiella pneumoniae 1315/2198 producing KPC-3 assessed as meropenem MIC at 8 ug/ml by broth microdilution method; type: functional; details: dose 8 µg/ml; summary of the method: as §1
Bacteria [23] = experiment: Inhibition of bacteria ADC-7 assessed as Koff rate using nitrocefin as substrate incubated for 30 mins
Escherichia coli [24] = experiment: Synergistic antibacterial activity against Escherichia coli DH10B transfected with pBC SK (-) KPC-2 assessed as meropenem MIC at 8 ug/ml by broth microdilution method; type: functional; details: dose 8 µg/ml
Klebsiella pneumoniae [25] = experiment: Synergistic antibacterial activity against Klebsiella pneumoniae NY BS producing OXA-232 assessed as cefepime MIC at 8 ug/ml by broth microdilution method; type: functional; details: dose 8 µg/ml
Acinetobacter baumannii [26] = experiment: Synergistic antibacterial activity against ADC deleted Acinetobacter baumannii transfected with pWH1266 producing OXA-24/40 assessed as meropenem MIC at 4 ug/ml by broth microdilution method; type: functional; details: dose 4 µg/ml
Acinetobacter baumannii [27] = experiment: Synergistic antibacterial activity against Acinetobacter baumannii PR359 producing OXA-23 assessed as cefepime MIC at 8 ug/ml by broth microdilution method; type: functional; details: dose 8 µg/ml
Acinetobacter baumannii [28] = experiment: Synergistic antibacterial activity against Acinetobacter baumannii PR448 producing OXA-23 assessed as cefepime MIC at 4 ug/ml by broth microdilution method; type: functional; details: dose 4 µg/ml
Klebsiella pneumoniae [29] = experiment: Synergistic antibacterial activity against Klebsiella pneumoniae 901/1860 producing KPC-3 assessed as cefepime MIC at 4 ug/ml by broth microdilution method; type: functional; details: dose 4 µg/ml
Acinetobacter baumannii [30] = experiment: Synergistic antibacterial activity against ADC deleted Acinetobacter baumannii assessed as meropenem MIC at 8 ug/ml by broth microdilution method; type: functional; details: dose 8 µg/ml
Klebsiella pneumoniae [31] = experiment: Synergistic antibacterial activity against Klebsiella pneumoniae 660/1568 producing KPC-3 assessed as meropenem MIC at 8 ug/ml by broth microdilution method; type: functional; details: dose 8 µg/ml; summary of the method: as §1
Klebsiella pneumoniae [32] = experiment: Synergistic antibacterial activity against Klebsiella pneumoniae jefferson 1775 producing OXA-48 assessed as meropenem MIC at 4 ug/ml by broth microdilution method; type: functional; details: dose 4 µg/ml
Pseudomonas aeruginosa [33] = experiment: Synergistic antibacterial activity against Pseudomonas aeruginosa 839 assessed as cefepime MIC at 8 ug/ml by broth microdilution method; type: functional; details: dose 8 µg/ml
Klebsiella pneumoniae [34] = experiment: Synergistic antibacterial activity against Klebsiella pneumoniae jefferson 1775 producing OXA-48 assessed as cefepime MIC at 4 ug/ml by broth microdilution method; type: functional; details: dose 4 µg/ml
Pseudomonas aeruginosa [35] = experiment: Synergistic antibacterial activity against Pseudomonas aeruginosa 795 assessed as meropenem MIC at 8 ug/ml by broth microdilution method; type: functional; details: dose 8 µg/ml
Escherichia coli [36] = experiment: Synergistic antibacterial activity against Escherichia coli DH10B transfected with pBC SK (-) OXA-48 assessed as cefepime MIC at 8 ug/ml by broth microdilution method; type: functional; details: dose 8 µg/ml; summary of the method: as §1
Pseudomonas aeruginosa [37] = experiment: Antibacterial activity against Pseudomonas aeruginosa 839 by broth microdilution method; type: functional
Escherichia coli [38] = experiment: Synergistic antibacterial activity against Escherichia coli DH10B transfected with pBC SK (-) KPC-2 assessed as cefepime MIC at 8 ug/ml by broth microdilution method; type: functional; details: dose 8 µg/ml
Bacteria [39] = experiment: Inhibition of bacteria PDC-3 assessed as second order rate constant K2/K using nitrocefin as substrate
Escherichia coli [40] = experiment: Antibacterial activity against Escherichia coli DH10B transfected with pBC SK (-) OXA-48 by broth microdilution method; type: functional

Row | Compound | MIC (Klebsiella pneumoniae [1]) [µg/mL] | MIC (Klebsiella pneumoniae [2]) [µg/mL] | MIC (Pseudomonas aeruginosa [3]) [µg/mL] | MIC (Escherichia coli [4]) [µg/mL] | MIC (Acinetobacter baumannii [5]) [µg/mL] | MIC (Klebsiella pneumoniae [6]) [µg/mL] | MIC (Acinetobacter baumannii [7]) [µg/mL] | MIC (Acinetobacter baumannii [8]) [µg/mL] | MIC (Pseudomonas aeruginosa [12]) [µg/mL] | MIC (Acinetobacter baumannii [15]) [µg/mL] | MIC (Pseudomonas aeruginosa [17]) [µg/mL] | MIC (Klebsiella pneumoniae [19]) [µg/mL] | K (Bacteria [23]) | MIC (Acinetobacter baumannii [26]) [µg/mL] | MIC (Acinetobacter baumannii [28]) [µg/mL] | MIC (Klebsiella pneumoniae [29]) [µg/mL] | MIC (Klebsiella pneumoniae [32]) [µg/mL] | MIC (Klebsiella pneumoniae [34]) [µg/mL] | MIC (Pseudomonas aeruginosa [37]) [µg/mL] | K (Bacteria [39]) | also measured
1 | O=C(NNC(=O)[C@@H]1CC[C@@H]2CN1C(=O)N2OS(=O)(=O)O)[C@@H]1CCCNC1 [ZIDEBACTAM] | ≤ 0.12 | ≤ 0.12 | 16 | ≤ 0.12 | > 16 | ≤ 0.12 | > 16 | > 16 | 2 | > 16 | 16 | ≤ 0.12 | 1.1 10^-3/s | > 16 | 4 | ≤ 0.12 | ≤ 0.12 | ≤ 0.12 | 8 (≈ 20.4 µM) | 4.8 10^5/M/s | MIC (Klebsiella pneumoniae [9]): ≤ 0.12 µg/mL; MIC (Klebsiella pneumoniae [10]): ≤ 0.12 µg/mL; MIC (Klebsiella pneumoniae [11]): ≤ 0.12 µg/mL; pKd [13]: 7.49; MIC (Acinetobacter baumannii [14]): > 16 µg/mL; MIC (Klebsiella pneumoniae [16]): ≤ 0.12 µg/mL; MIC (Klebsiella pneumoniae [18]): ≤ 0.12 µg/mL; MIC (Klebsiella pneumoniae [20]): ≤ 0.12 µg/mL; MIC (Escherichia coli [21]): ≤ 0.12 µg/mL; MIC (Klebsiella pneumoniae [22]): ≤ 0.12 µg/mL; MIC (Escherichia coli [24]): ≤ 0.12 µg/mL; MIC (Klebsiella pneumoniae [25]): ≤ 0.12 µg/mL; MIC (Acinetobacter baumannii [27]): 16 µg/mL; MIC (Acinetobacter baumannii [30]): ≤ 0.12 µg/mL; MIC (Klebsiella pneumoniae [31]): ≤ 0.12 µg/mL; MIC (Pseudomonas aeruginosa [33]): 0.5 µg/mL; MIC (Pseudomonas aeruginosa [35]): 4 µg/mL; MIC (Escherichia coli [36]): ≤ 0.12 µg/mL; MIC (Escherichia coli [38]): ≤ 0.12 µg/mL
2 | O.O=C(NC1CCNCC1)[C@@H]1CC[C@@H]2CN1C(=O)N2OS(=O)(=O)O [RELEBACTAM] | 0.25 | 1 | 16 | ≤ 0.12 | – | ≤ 0.12 | > 16 | – | 4 | > 16 | > 16 | ≤ 0.12 | 3 10^-4/s | > 16 | 16 | ≤ 0.12 | 2 | 0.25 | > 16 | 4.6 10^4/M/s | MIC (Escherichia coli [40]): > 16 µg/mL
3 | N#C[C@@H]1CC[C@@H]2CN1C(=O)N2OS(=O)(=O)[O-].[Na+] | ≤ 0.12 | 1 | > 16 | ≤ 0.12 | 4 | ≤ 0.12 | > 16 | 2 | 8 | 4 | 16 | ≤ 0.12 | 1 10^-3/s | > 16 | 2 | ≤ 0.12 | ≤ 0.12 | ≤ 0.12 | > 16 | 2.3 10^4/M/s | MIC (Escherichia coli [40]): > 16 µg/mL; MIC (Klebsiella pneumoniae [9]): 0.25 µg/mL; MIC (Klebsiella pneumoniae [10]): ≤ 0.12 µg/mL; MIC (Klebsiella pneumoniae [11]): 0.25 µg/mL; MIC (Acinetobacter baumannii [14]): > 16 µg/mL; MIC (Klebsiella pneumoniae [16]): 0.25 µg/mL; MIC (Klebsiella pneumoniae [18]): ≤ 0.12 µg/mL; MIC (Klebsiella pneumoniae [20]): ≤ 0.12 µg/mL; MIC (Escherichia coli [21]): ≤ 0.12 µg/mL; MIC (Klebsiella pneumoniae [22]): ≤ 0.12 µg/mL; MIC (Escherichia coli [24]): ≤ 0.12 µg/mL; MIC (Klebsiella pneumoniae [25]): 1 µg/mL; MIC (Acinetobacter baumannii [27]): 8 µg/mL; MIC (Acinetobacter baumannii [30]): ≤ 0.12 µg/mL; MIC (Klebsiella pneumoniae [31]): ≤ 0.12 µg/mL; MIC (Pseudomonas aeruginosa [33]): 8 µg/mL; MIC (Pseudomonas aeruginosa [35]): 16 µg/mL; MIC (Escherichia coli [36]): ≤ 0.12 µg/mL; MIC (Escherichia coli [38]): ≤ 0.12 µg/mL
